This note sets out measurements from ChEMBL document CHEMBL1122734, “A novel peptide delivery system involving peptidase activated prodrugs as antimicrobial agents. Synthesis and biological activity of peptidyl derivatives of 5-fluorouracil” (J Med Chem, 1984).

What is called MIC is the lowest concentration found to suppress growth.

Structures are written as SMILES. Values after ≈ are worked out from the molar mass of the structure shown. Where only a bound is given, the exact number is not on record here.

For data set [1], the species on record is Homo sapiens. Briefly: Stability in human serum at the time of zero(0) hours, stability was measured by in the form of percent Fluoro uracil. In kind it is ADME. The method in brief:
(§1)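 A 1:1 mixture of the L,L and L,D peptide diastereomers was added as powder to undiluted serum at 0.5 mg/mL and held at 37 °C. Samples were taken at time points, filtered through glass fiber, and analysed by reversed-phase (RP-18) HPLC. Values are the increase in percent free 5-FU.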

For data set [2], the species on record is Homo sapiens. Briefly: Stability in human serum at the time of 50 hours, stability was measured by in the form of percent Fluoro uracil. In kind it is ADME. The method in brief:
as §1

The species entered for data set [3] is Mus musculus. Briefly: Stability in mouse serum at the time of zero(0) hours, stability was measured by in the form of percent Fluoro uracil. In kind it is ADME. The method in brief: as §1
In data set [4] the test system is Escherichia coli. Briefly: Compound is evaluated for antagonistic activity against Escherichia coli M2626 at […]. In kind it is functional.
The species entered for data set [5] is Homo sapiens. Briefly: Stability in human serum at the time of 1.5 hours, stability was measured by in the form of percent Fluoro uracil. In kind it is ADME. The method in brief:
as §1

The species entered for data set [6] is Mus musculus. Briefly: Stability in mouse serum at the time of 24 hours, stability was measured by in the form of percent Fluoro uracil. In kind it is ADME. The method in brief: as §1
For data set [7], the species on record is Mus musculus. Briefly: Stability in mouse serum at the time of 0.5 hours, stability was measured by in the form of percent Fluoro uracil. In kind it is ADME. In outline:
as §1

For data set [8], the system named is Candida albicans. Briefly: Compound is evaluated for minimum inhibitory concentrations against Candida albicans strain B311. In kind it is functional. The method in brief:
(§2)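 Twofold broth dilution in yeast carbon base medium with lysine 200 µg/mL. Final inoculum was approximately 10^4-10^5 cfu/mL, incubated overnight at 37 °C. MIC was taken as the lowest concentration giving complete growth inhibition.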

The species named for data set [9] is Mus musculus. Briefly: Stability in mouse serum at the time of 1.5 hours, stability was measured by in the form of percent Fluoro uracil. In kind it is ADME. In outline:
as §1

Data set [10] can be described thus: Stability in water (H20) at the time of 240 hours, stability was measured by in the form of percent Fluoro uracil. As to conditions: buffer. In kind it is physicochemical. In outline: (§3)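 A 1:1 mixture of the L,L and L,D peptide diastereomers was added at 0.5 mg/mL to distilled water and kept at 23 °C. Samples were taken over time, filtered through glass fiber, and analysed by RP-18 HPLC. Values are the percent free 5-FU formed.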

Data set [11] is filed under the species Mus musculus. Briefly: Stability in mouse serum at the time of 2.5 hours, stability was measured by in the form of percent Fluoro uracil. In kind it is ADME. In outline: as §1
The subject of data set [12] is Escherichia coli. Briefly: 2 mg/disk of dialanine was codisked on the compound and evaluated for antagonistic activity against Escherichia coli M2626,at 6.0 ug/disk. In kind it is functional. In outline: (§4)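 Disk diffusion on E. coli seeded agar plates. Culture grown in trypticase soy broth for 7 h at 37 °C with shaking at 250 rpm, then 1 mL per litre of agar medium; plates made as for C. albicans but with M-9 medium. Peptide in water absorbed onto 6.35-mm paper disks. Antagonism tested by placing a second disk with noninhibitory di- or tripeptide over the test disk. Plates incubated 24 h at 37 °C; inhibition zones read.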

The test system of data set [13] is Escherichia coli. Briefly: 2 mg/disk of dialanine was codisked on the compound and evaluated for antagonistic activity against Escherichia coli M2626,at […]. In kind it is functional.
For data set [14], the system named is Escherichia coli. Briefly: Compound is evaluated for antagonistic activity against Escherichia coli M2626 at 6.0 ug/disk. In kind it is functional. In outline:
as §4

For data set [15], the species on record is Mus musculus. Briefly: Stability in mouse serum at the time of 5 hours, stability was measured by in the form of percent Fluoro uracil. In kind it is ADME. The method in brief: as §1
Data set [16] has as its system Candida albicans. Briefly: Compound is evaluated for minimum inhibitory concentrations against Candida albicans strain BC759. In kind it is functional. In outline:
as §2

In data set [17] the test system is Escherichia coli. Briefly: Compound is evaluated for antagonistic activity against Escherichia coli M2626 at 1.5 ug/disk. In kind it is functional. In outline:
as §4

For data set [18], the species on record is Homo sapiens. Briefly: Stability in human serum at the time of 0.5 hours, stability was measured by in the form of percent Fluoro uracil. In kind it is ADME. In outline:
as §1

The subject of data set [19] is Escherichia coli. Briefly: 2 mg/disk of dialanine was codisked on the compound and evaluated for antagonistic activity against Escherichia coli M2626,at 1.5 ug/disk. In kind it is functional. The method in brief:
as §4

In data set [20] the test system is Escherichia coli. Briefly: 2 mg/disk of dialanine was codisked on the compound and evaluated for antagonistic activity against Escherichia coli M2626,at 3.0 ug/disk. In kind it is functional. The method in brief: as §4
For data set [21], the system named is Candida albicans. Briefly: Compound is evaluated for minimum inhibitory concentrations against Candida albicans strain 3153A. In kind it is functional. In outline: as §2
Data set [22] is described as follows: Stability in water (H20) at the time of zero(0) hours, stability was measured by in the form of percent Fluoro uracil. In kind it is physicochemical. As to conditions: buffer. The method in brief: as §3
Data set [23] has as its system Escherichia coli. Briefly: Compound is evaluated for antagonistic activity against Escherichia coli M2626 at 25.0 ug/disk. In kind it is functional. The method in brief:
as §4

The subject of data set [24] is Escherichia coli. Briefly: Compound is evaluated for antagonistic activity against Escherichia coli M2626 at 3.0 ug/disk. In kind it is functional. In outline:
as §4

Data set [25] is filed under the species Homo sapiens. Briefly: Stability in human serum at the time of 24 hours, stability was measured by in the form of percent Fluoro uracil. In kind it is ADME. The method in brief: as §1
The species named for data set [26] is Homo sapiens. Briefly: Stability in human serum at the time of 5 hours, stability was measured by in the form of percent Fluoro uracil. In kind it is ADME. In outline:
as §1

Data set [27] relates to Candida albicans. Briefly: Compound is evaluated for disk diffusion assay of the activity against Candida albicans B-311 at 25.0 ug/disk. In kind it is functional. In outline:
(§5)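 Cells grown 7 h at 37 °C in trypticase soy broth with shaking at 250 rpm. 1 mL of culture was seeded into 1 L of yeast carbon base agar with lysine 200 µg/mL, and 15 mL was poured per plate. Peptides in water were loaded onto 6.35-mm paper disks. Plates were incubated 24 h at 37 °C and inhibition zones read.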

Data set [28] relates to Candida albicans. Briefly: Compound is evaluated for disk diffusion assay of the activity against Candida albicans B-311 at 1.5 ug/disk. In kind it is functional. The method in brief:
as §5
In general terms: In agar diffusion tests the substance spreads into inoculated agar from a disc or well.

Data set [29] relates to Candida albicans. Briefly: Compound is evaluated for disk diffusion assay of the activity against Candida albicans B-311 at 6.0 ug/disk. In kind it is functional. The method in brief:
as §5

Data set [30] concerns Candida albicans. Briefly: Compound is evaluated for disk diffusion assay of the activity against Candida albicans B-311 at […]. In kind it is functional.
The test system of data set [31] is Candida albicans. Briefly: Compound is evaluated for disk diffusion assay of the activity against Candida albicans B-311 at 3.0 ug/disk. In kind it is functional. In outline:
as §5

Where [32] appears, read: Candida albicans, read-out: MIC.

Turning to `C[C@H](N)C(=O)NC(C(=O)O)n1cc(F)c(=O)[nH]c1=O` (some centres undefined), the Serum stability in the data set filed under Homo sapiens [1] is given as 0; in the data set listed under Homo sapiens [2], 25; in the data set listed under Mus musculus [3] it was 0; in the data set listed under Homo sapiens [5] it was 7; in the data set filed under Mus musculus [6] it was 53; in the data set listed under Mus musculus [7] it was 12. Also, the Serum stability in the data set filed under Mus musculus [9] is given as 27; in [10], 9; in the data set filed under Mus musculus [11], 36; in the data set filed under Mus musculus [15], 43; in the data set filed under Homo sapiens [18], 3; in data set [22] it was 0. The Serum stability in the data set listed under Homo sapiens [25] came out at 16; in the data set listed under Homo sapiens [26] it was 15. The Zone size with Escherichia coli [4] was 26 mm; in the data set on Escherichia coli [12], 0 mm; with Escherichia coli [13], 0 mm; in the data set on Escherichia coli [14] it was 27 mm; in the data set on Escherichia coli [17] it was 22 mm; with Escherichia coli [19], 0 mm. The Zone size in the data set with Escherichia coli [20] was 0 mm; in the data set on Escherichia coli [23] it was 31 mm; in the data set with Escherichia coli [24] it was 25 mm. For the same compound, the MIC with Candida albicans [8] (setting [32]) was 25 µg/mL (≈ 91.2 µM); with Candida albicans [16] (setting [32]) it was 6.3 µg/mL (≈ 23 µM); in the data set on Candida albicans [21] (setting [32]), 25 µg/mL (≈ 91.2 µM).
`C[C@H](N)C(=O)N[C@@H](C(=O)O)n1cc(F)c(=O)[nH]c1=O` (stereo in doubt; 8a(L,L)): the Activity in the data set on Candida albicans [27] is recorded as 30; in the data set on Candida albicans [28], 16; in the data set with Candida albicans [29], 22; in the data set on Candida albicans [30], 26; in the data set with Candida albicans [31], 20. Besides, the MIC turned out to be 12.5 µg/mL (≈ 45.6 µM) against Candida albicans [8], 1.6 µg/mL (≈ 5.83 µM) with Candida albicans [16] and 12.5 µg/mL (≈ 45.6 µM) in the data set with Candida albicans [21].
For the compound `C[C@H](N)C(=O)N[C@@H](C(=O)O)n1cc(F)c(=O)[nH]c1=O` (stereo in doubt; 8b(L,D)), the Activity with Candida albicans [27], in the data set with Candida albicans [28], with Candida albicans [29], in the data set on Candida albicans [30] and with Candida albicans [31] was 0 in each case. Moreover, the MIC with Candida albicans [8], in the data set with Candida albicans [16] and against Candida albicans [21] was greater than 100 µg/mL throughout.
As to `O=c1[nH]cc(F)c(=O)[nH]1` [FLUOROURACIL], the Activity with Candida albicans [27] worked out at 44; in the data set on Candida albicans [28], 22; in the data set on Candida albicans [29], 30; in the data set with Candida albicans [30], 40; in the data set on Candida albicans [31], 30. Besides, the Zone size in the data set on Escherichia coli [4] was 41 mm; in the data set with Escherichia coli [12], 40 mm; in the data set on Escherichia coli [13], 41 mm; in the data set with Escherichia coli [14] it was 40 mm; in the data set with Escherichia coli [17], 33 mm; with Escherichia coli [19], 33 mm. Besides, the values for the Zone size in the data set on Escherichia coli [20], with Escherichia coli [23] and with Escherichia coli [24] were 38 mm, 46 mm and 38 mm, respectively. The MIC in the data set on Candida albicans [8] (setting [32]) amounted to 4 µg/mL (≈ 30.8 µM); with Candida albicans [16] (setting [32]), 1 µg/mL (≈ 7.69 µM); in the data set with Candida albicans [21] (setting [32]), 1 µg/mL (≈ 7.69 µM).
